Screens deposited in PubChem by several laboratories.
HTR2A ag: activates the mouse 5-HT2A serotonin receptor. CHO-K1 mHTR2A beta-arrestin complementation, luminescence; percent of 30 µM serotonin response. P35363. AID 624169. 360,000 compounds, 0.66% hits. activation, % at 7.6 µM;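 active means activation above a run cutoff, the mean activation of all tested compounds plus 3 SD, cut at about 14% in these data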
ANO1 activ: activates or potentiates the mouse TMEM16A chloride channel; 340,000 compounds, 0.3% hits; B-score at 10 µM; Q8BHY3; AID 623877; HEK293 TMEM16A/YFP-H148Q/I152L, iodide quench fluorescence; hits give low values;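 active means fluorescence-ratio B-score plate-corrected deviation score at least 3 library SD below zero, with starting fluorescence score within 5 deviations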;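 further: channel opened by trigger with iodide after compound preincubation; score built on the fluorescence ratio of max minus min over baseline; more negative score means more quench and so TMEM16A activation or potentiation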
ANO1 block: inhibitors of mouse TMEM16A calcium-activated chloride channel; 310,000 compounds, 1.2% hits; normalized B-score (activity score, 25-100; higher = stronger inhibition) at 10 µM; HEK293 TMEM16A/YFP iodide influx fluorescence, ionomycin; Q8BHY3;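 active means ratio plate-corrected score three or more library SD toward inhibition, starting fluorescence score within five deviations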;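 further: score derived from kinetic fluorescence span divided by baseline fluorescence per well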
MC4R antag cAMP: antagonists of human melanocortin 4 receptor (MC4R); P32245; MC4R-expressing cells, MTII-stimulated cAMP, LANCE TR-FRET; inhibition, % at 6.5 µM; 360,000 compounds, 0.48% hits; AID 540295;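 active means inhibition above its plate's cutoff, the mean of tested wells on that plate plus 3 SD, cut at about 29% in these data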
Target sequence (P32245 whole entry, looked up): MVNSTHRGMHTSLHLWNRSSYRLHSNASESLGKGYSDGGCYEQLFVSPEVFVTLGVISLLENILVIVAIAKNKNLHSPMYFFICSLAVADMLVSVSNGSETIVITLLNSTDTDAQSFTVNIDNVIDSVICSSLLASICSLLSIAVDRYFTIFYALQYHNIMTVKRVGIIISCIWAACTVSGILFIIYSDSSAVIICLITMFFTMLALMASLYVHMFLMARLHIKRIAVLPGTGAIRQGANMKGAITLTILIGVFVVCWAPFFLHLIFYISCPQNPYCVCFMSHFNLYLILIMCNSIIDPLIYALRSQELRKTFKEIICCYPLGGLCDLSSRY
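Material – human MC4R-expressing U2OS cells · Repeats – no replicates · Detection – TR-FRET with Eu-cAMP and labeled anti-cAMP, 671 nm · Times – compound 30 min, challenge 1 h, detection 1 h · Compound – single nominal compound dose of 6.5 µM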
MC4R barr agon: activates human MC4R beta-arrestin recruitment. P32245. U2OS MC4R beta-arrestin complementation, luminescence; percent of melanotan II response, DMSO zero. activation, % at 8.9 µM. 360,000 compounds, 0.98% hits. AID 540308;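 active means activation above a per-plate cutoff, the mean activation of sample wells on that plate plus 3 SD, cut at about 8% in these data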
MIN6 prolif: MIN6 beta-cell proliferation induction; MIN6 cells proliferation, ATPlite luminescence, 48 h; cells starved in 0.2% serum; 100% = growth in 10% serum; proliferation, % at 10 µM; 330,000 compounds, 0.29% hits; AID 2380;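 active means compounds whose signal lies at least 3.5 SD above the mean of all wells on their plate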
Large screens that a line does not name were inactive. Only some compounds are listed: those with a hit (about 3.4% of all), similar ones and a draw of the others.

CC1(C)CC(NC(=O)C2CCC(=O)N(C3CC3)C2)CC(C)(C)C1 (stereo unspecified)	none
COC(=O)c1ccc(CSc2nnc(-c3ccccc3)n2C)o1	none
CC(C)Cc1ccc(C(C)C(=O)Nc2ccc(O)cc2)cc1 (stereo unspecified)	ANO1 block 100
Cc1ccc(-n2[nH]c(C)c(/C=N/Nc3ccc([N+](=O)[O-])cc3[N+](=O)[O-])c2=O)cc1	ANO1 block 100
COc1ccc(OC)c(S(=O)(=O)NC(=O)C2(C)CCN2C(=O)Cc2ccccc2)c1 (stereo unspecified)	none (no result: ANO1 activ, ANO1 block, MIN6 prolif)
CCCOc1ccc(C2C(C(=O)c3ccc(C)o3)=C(O)C(=O)N2CCN2CCOCC2)cc1OC (stereo unspecified)	ANO1 block 100
CC(CCc1ccccc1)NC(=O)COC(=O)c1cc(NS(=O)(=O)c2ccc(Cl)c([N+](=O)[O-])c2)ccc1O (stereo unspecified)	ANO1 block 100
COc1cc(-c2coc3c(C(=O)NCc4ccccc4)cccc23)ccc1O	none (no result: ANO1 activ, ANO1 block, MIN6 prolif)
O=C1c2cccc(OCc3ccc(F)cc3)c2CCN1Cc1ccc(F)cc1	ANO1 block 25
Cc1nc(N/N=C/c2ccc(Br)cc2)cc(N2CCOCC2)n1	MC4R barr agon 8.3
Cc1cccc(N2CCN(S(=O)(=O)c3ccc(Cl)nc3)CC2C)c1 (stereo unspecified)	none (no result: ANO1 block)
COc1cccc(-c2cnc3c(NC(C)=O)cc(-c4cccc(C(=O)NCCO)c4)cn23)c1	none (no result: ANO1 activ, ANO1 block, MIN6 prolif)
Cn1cc([N+](=O)[O-])c(C(=O)N/N=C/c2ccncc2)n1	none
N#C/C(=C(/O)COC(=O)COc1cccc(Br)c1)c1nc2ccccc2[nH]1	MC4R barr agon 20
NC(Cc1ccccc1)c1csc(NC(=O)c2cccc(OC(F)(F)F)c2)n1 (stereo unspecified)	none (no result: ANO1 activ, ANO1 block, MIN6 prolif)
Cc1cc(Oc2ccc(Br)cc2)nc(SCC(=O)c2ccccc2)n1	MC4R barr agon 8.6
CC(c1ccc(O)cc1)(c1ccc(O)cc1)c1ccc(CCBr)cc1	MC4R barr agon 18
O=C(Cn1nc(-c2ccccc2Cl)ccc1=O)Nc1ccc(Br)cc1	ANO1 activ -30.1
O=C(CCn1c(=O)oc2ccc(Cl)cc21)NCCCN1CCOCC1	none
CC(O)[C@H]1CNCCN1CCc1cccc(F)c1 (stereo partly specified)	ANO1 activ -15
CCCCCCCCCCCCCCCC[n+]1ccc(C(N)=O)cc1	MC4R barr agon 9.2
Nc1cccc(Nc2nc(OC(C(F)(F)F)C(F)(F)F)nc(OC(C(F)(F)F)C(F)(F)F)n2)c1	ANO1 block 100
Cc1cccc(N2CCN(S(=O)(=O)c3ccc(-c4ccc(=O)[nH]n4)o3)CC2)c1C	MC4R barr agon 8.3
C/C(=C\c1cc2ccccc2o1)C1Nc2cccc3cccc(c23)N1	ANO1 activ -17.7 (no result: ANO1 block)
O=S1(=O)N=C(N(CCO)/N=C/c2ccc(Br)cc2)c2ccccc21	none
O=C(NCc1ccc(F)cc1F)[C@@H]1CCCN1C(=O)[C@@H]1CCCN1	none (no result: ANO1 activ, ANO1 block, MC4R antag cAMP, MC4R barr agon, MIN6 prolif)
Cc1ccc(S(=O)(=O)c2c(N)n(CCN3CCOCC3)c3nc4ccccc4nc23)cc1C	ANO1 activ -20
Cc1nnc(SCCC(=O)Nc2ccccc2Cl)o1	none
NS(=O)(=O)c1ccc(NC(=O)COC(=O)COc2ccc3ccccc3c2)cc1	HTR2A ag 17
O=[N+]([O-])c1ccc(S(=O)(=O)NCCS(=O)(=O)N2CCN(c3ccccc3)CC2)cc1	ANO1 activ -28.8
C=CCN(C(=O)C1CSC2(C)CCC(=O)N12)c1nc(-c2ccccc2)cs1 (stereo unspecified)	none
O=C(NC(=S)Nc1ccc(S(=O)(=O)N2CCCC2)cc1)c1cccs1	none
Cc1ccc(S(=O)(=O)N2[C@@H](c3ccc(Cl)cc3)C(C(=O)O)=CC[C@H]2c2ccc(Cl)cc2)cc1	ANO1 block 100
CC(C)CNc1ncnc2c1ncn2[C@H]1CN(Cc2ccc(C(=O)O)cc2)C[C@@H](CO)O1	none (no result: ANO1 activ, ANO1 block, MIN6 prolif)
Cc1ccc(OCCCC(=O)Nc2ccc(S(N)(=O)=O)cc2)cc1	ANO1 activ -5.3
C=C1/C(=C\C=C2/CCC[C@]3(C)[C@@H]([C@H](C)CCCC(C)(C)O)CC[C@@H]23)C[C@@H](O)C[C@@H]1O	ANO1 block 100 (no result: HTR2A ag, ANO1 activ, MC4R antag cAMP, MC4R barr agon)
CCOc1ccc(OCCC(=O)OCC(=O)Nc2ccc3c(c2)OCCO3)cc1	none
COc1cc(/C=C2\S/C(=N/S(=O)(=O)Cc3ccccc3)NC2=O)c([N+](=O)[O-])cc1OC	none
NS(=O)(=O)c1ccc(CCNC(=O)COC(=O)C2CCC2)cc1	ANO1 activ -4.6
Cc1ccc(S(=O)(=O)N2[C@@H](c3cccc(Cl)c3)C(C(=O)O)=CC[C@H]2c2ccc(C(C)C)cc2)cc1	ANO1 block 100
NC(=O)c1cc2cc(Br)ccc2oc1=NCc1ccccc1	ANO1 activ -8.5
Cc1ccc(C(=O)COc2ccccc2C(=O)Nc2ccccc2)cc1	none
Oc1c(Br)cc(Br)cc1CNc1cnc2ccccc2c1	ANO1 block 25
CCCn1nc([N+](=O)[O-])c(C(C#N)c2nc3ccccc3o2)c(Cl)c1=O (stereo unspecified)	ANO1 block 100
CN(Cc1cccc(-n2cccn2)c1)C(=O)CCc1nnc(C2CCCCC2)o1	ANO1 activ -6.4
O=C(CSc1nnc(-c2ccc(Br)cc2)o1)Nc1cccc2ccccc12	MC4R barr agon 9.1
Cc1ccc(SCCC(=O)OCC(=O)Nc2ccc(S(N)(=O)=O)cc2)cc1	ANO1 activ -4.9
CCCCn1c(N)c(N(CCOC)C(=O)c2cccc(S(=O)(=O)N(CC)c3ccccc3)c2)c(=O)[nH]c1=O	none
O=C(NCc1ccccc1)C1C(c2ccccc2)=Nc2ccccc2N1C(=O)c1cccnc1 (stereo unspecified)	none (no result: ANO1 activ, ANO1 block, MC4R antag cAMP, MC4R barr agon, MIN6 prolif)
c1cn2c(-c3ccc(N4CCOCC4)cc3)cncc2n1	none (no result: ANO1 activ, ANO1 block, MIN6 prolif)
CC1(C(=O)NS(=O)(=O)c2ccccc2Cl)CCN1C(=O)C1CCCCC1 (stereo unspecified)	none (no result: ANO1 activ, ANO1 block, MIN6 prolif)
CC(=O)Nc1ccc2nc(SCC(=O)N3CCOCC3)sc2c1	none
O=C(O)c1ccc(N=Cc2c(O)ccc3ccccc23)cc1	none
COc1cccc2sc(N(CCCN(C)C)C(=O)c3ccc(S(=O)(=O)N4CCc5ccccc5C4)cc3)nc12	MC4R barr agon 9.0
NC(=O)Cn1c(=O)n(Cc2ccccc2)c(=O)c2cccnc21	none
CC(C)N(C(C)C)S(=O)(=O)c1ccc(NC(=O)c2cnccn2)cc1	none
Cc1ccc(CC(=O)Nc2cc(C)ccn2)cc1	none
COC(=O)c1cccc2c1-c1ccccc1/C2=N/O	MIN6 prolif 5.5
Cc1ccccc1S(=O)(=O)N1[C@@H](c2ccc(Br)cc2)C(C(=O)O)=CC[C@H]1c1ccc(Cl)cc1	HTR2A ag 22.4 (no result: ANO1 activ, ANO1 block)
CC(=O)c1nn(-c2ccccc2)cc1C(=O)c1ccc(Br)cc1	none
CC(Oc1ccc(Cl)cc1Cl)c1nc(-c2ccc(NC(=O)c3ccncc3)cc2)no1 (stereo unspecified)	ANO1 block 25
